This is an account of results in ChEMBL document CHEMBL3769381 (J Med Chem, 2016).

The target of experiment [1] is T1, Adenosine receptor A2a (Homo sapiens, UniProt P29274). In words: Agonist activity at human Adenosine A2A receptor expressed in yeast cells coexpressed with chimeric GPA1/Galphas at 100 uM after 16 hrs by beta-galactosidase reporter gene assay. In kind it is cell-based. Put shortly:
(§1)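 Human receptor expressed from GAPDH promoter (p426-GPD) in Δfar1 FUS1-lacZ yeast with Gpa1p(1-467) carrying the 5 C-terminal Gα residues. Cells are grown overnight in SD-URA at 30°C, diluted 1:10 and grown 8 h. They are set to OD600 0.02 and given compound at 1% v/v DMSO for 16 h at 30°C. A2A strain is grown in SD-URA-HIS, with 5 mM 3-amino-triazole in treatment media. Read-out: ONPG, (OD430−OD620)/OD620.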
(In general: Reporter assays use an easily measured gene product as a stand-in for the process of interest.)

The target of experiment [2] is T2, Adenosine receptor A1 (Homo sapiens) (UniProt P30542).
T2 sequence (whole entry): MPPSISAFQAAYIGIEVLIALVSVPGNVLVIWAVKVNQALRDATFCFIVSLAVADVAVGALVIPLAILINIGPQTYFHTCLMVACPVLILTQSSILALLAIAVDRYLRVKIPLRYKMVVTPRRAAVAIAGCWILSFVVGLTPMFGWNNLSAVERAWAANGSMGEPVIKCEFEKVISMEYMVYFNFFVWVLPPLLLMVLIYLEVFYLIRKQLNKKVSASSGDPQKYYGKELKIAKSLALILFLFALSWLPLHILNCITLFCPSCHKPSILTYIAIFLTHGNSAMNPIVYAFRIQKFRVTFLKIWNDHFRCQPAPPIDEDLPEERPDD
In words: Agonist activity at human Adenosine A1 receptor expressed in yeast cells coexpressed with chimeric GPA1/Galphai1 at 100 uM after 16 hrs by beta galactosidase reporter gene assay. In kind it is cell-based. Put shortly:
as §1

Experiment [3] has as its target T3, Adenosine receptor A2b (Homo sapiens) (UniProt P29275).
T3 sequence (whole entry): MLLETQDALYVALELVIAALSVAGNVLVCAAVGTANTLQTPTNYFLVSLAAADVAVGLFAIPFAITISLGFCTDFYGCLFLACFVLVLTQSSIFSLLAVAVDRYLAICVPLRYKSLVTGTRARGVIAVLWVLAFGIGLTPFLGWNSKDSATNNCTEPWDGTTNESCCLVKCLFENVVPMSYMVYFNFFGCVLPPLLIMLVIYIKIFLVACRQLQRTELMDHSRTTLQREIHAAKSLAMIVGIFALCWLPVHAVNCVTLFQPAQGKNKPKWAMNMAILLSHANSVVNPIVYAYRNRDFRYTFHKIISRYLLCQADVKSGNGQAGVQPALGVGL
Kind of experiment: Agonist activity at human Adenosine A2B receptor expressed in yeast cells coexpressed with chimeric GPA1/Galphas at 100 µM after 16 hrs by beta-galactosidase reporter gene assay. It counts as cell-based. Put shortly:
(§2)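 Yeast (Δfar1, FUS1-lacZ) express A2BR from the GAPDH promoter alongside Gpa1p/Gαs chimera. The OD600 is 0.02 and compound is added in 1% v/v DMSO for 16 h at 30°C. β-Galactosidase is read with ONPG at OD430, normalised as (OD430−OD620)/OD620. […] Three-parameter logistic fit gives EC50 and Emax. Data are from 5-8 independent experiments.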

Experiment [4] concerns the target T2, Adenosine receptor A1 (Homo sapiens).
In experiment [5] the target is T1, Adenosine receptor A2a.
Experiment [6] has as its target T3, Adenosine receptor A2b (Homo sapiens). Kind of experiment: Binding affinity to human Adenosine A2B receptor expressed in yeast cells coexpressed with GPA1/Galphas. It counts as cell-based. In a few lines:
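pKA is derived by non-linear regression of the operational model of agonism applied to 16 h yeast FUS1-lacZ concentration-response data, with A2BR coupled to the GPA1/Gαs chimera.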

Experiment [7] deals with T4, Adenosine receptor A1 (Homo sapiens, UniProt P30542).
T4 sequence (P30542 whole entry): T2 sequence (whole entry)
In words: Agonist activity at human Adenosine A1 receptor transfected in CHO-K1 cells assessed as inhibition of forskolin-stimulated cAMP production after 30 mins by multimode microplate reader analysis. It counts as functional, cell-based.

Another experiment addresses T5, Adenosine receptor A3 (Homo sapiens, UniProt P0DMS8).
T5 sequence (P0DMS8 whole entry): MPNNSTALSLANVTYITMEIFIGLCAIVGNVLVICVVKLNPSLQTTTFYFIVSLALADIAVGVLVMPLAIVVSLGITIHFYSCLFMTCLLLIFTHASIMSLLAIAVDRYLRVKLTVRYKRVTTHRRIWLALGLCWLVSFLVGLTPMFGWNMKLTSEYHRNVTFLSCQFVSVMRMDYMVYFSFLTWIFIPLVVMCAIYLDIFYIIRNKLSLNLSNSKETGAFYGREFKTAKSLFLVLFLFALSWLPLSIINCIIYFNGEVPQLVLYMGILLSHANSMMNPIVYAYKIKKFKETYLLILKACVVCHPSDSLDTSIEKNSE
In words: (§3) Agonist activity at human Adenosine A3 receptor transfected in CHO-K1 cells assessed as inhibition of forskolin-stimulated cAMP production after 30 mins by multimode microplate reader analysis. It counts as functional, cell-based. In a few lines:
(§4)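 CHO-K1 cells are transiently transfected with receptor (2 µg DNA, FuGene 6) and harvested at 48 h. They are co-incubated with 10 µM forskolin and ligand (10 pM to 1 µM) for 30 min at room temperature. cAMP is measured by LANCE kit. Data are expressed as % of the 10 µM forskolin response.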

In experiment [8] the target is T3, Adenosine receptor A2b (Homo sapiens). Kind of experiment: Agonist activity at human Adenosine A2B receptor expressed in yeast cells coexpressed with chimeric GPA1/Galphas after 16 hrs by beta-galactosidase reporter gene assay. It counts as cell-based. In a few lines: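 Yeast (Δfar1, FUS1-lacZ) express A2BR from the GAPDH promoter alongside Gpa1p/Gαs chimera. The OD600 is 0.02 and compound is added in 1% v/v DMSO for 16 h at 30°C. β-Galactosidase is read with ONPG at OD430, normalised as (OD430−OD620)/OD620. Three-parameter logistic fit gives EC50 and Emax. Data are from 5-8 independent experiments.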

Experiment [9] addresses T1, Adenosine receptor A2a. In words: Agonist activity at human Adenosine A2A receptor expressed in yeast cells coexpressed with chimeric GPA1/Galphas after 16 hrs by beta-galactosidase reporter gene assay. In kind it is cell-based.
The target in experiment [10] is T2, Adenosine receptor A1 (Homo sapiens). The source holds these as a separate data set.
The target of experiment [11] is T4, Adenosine receptor A1. In words: Agonist activity at human Adenosine A1 receptor expressed in yeast cells coexpressed with chimeric GPA1/Galphai1 after 16 hrs by beta galactosidase reporter gene assay. It counts as cell-based.
The target in experiment [12] is T6, Adenosine receptor A3 (Homo sapiens) (UniProt P0DMS8).
T6 sequence (whole entry): T5 sequence (P0DMS8 whole entry)
Kind of experiment: Agonist activity at human Adenosine A3 receptor transfected in CHO-K1 cells assessed as inhibition of forskolin-stimulated cAMP production after 30 mins by multimode microplate reader analysis relative to total forskolin. In kind it is functional, cell-based. Details: concentration or dose not given beside the values. Put shortly: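 CHO-K1 cells are transiently transfected with receptor (2 µg DNA, FuGene 6) and harvested at 48 h. Cells are resuspended in PBS with 0.1% BSA and 25 µM rolipram, at 2500 cells/well. They are co-incubated with 10 µM forskolin and ligand (10 pM to 1 µM) for 30 min at room temperature. cAMP is measured by LANCE kit. Data are expressed as % of the 10 µM forskolin response.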
Background: Changes in cAMP serve as a functional read-out for many G protein-coupled receptors.

For experiment [13], the target named is T3, Adenosine receptor A2b (Homo sapiens). Kind of experiment: Agonist activity at human Adenosine A2B receptor expressed in yeast cells coexpressed with chimeric GPA1/Galphas after 16 hrs by beta-galactosidase reporter gene assay relative to NECA. In kind it is cell-based. Put shortly: as §2
Experiment [14] deals with T6, Adenosine receptor A3 (Homo sapiens). The description is as §3. It counts as functional, cell-based. Put shortly:
as §4

Experiment [15] addresses T1, Adenosine receptor A2a. This is another data set of the same source.
Experiment [16] has as its target T3, Adenosine receptor A2b (Homo sapiens).

Activity calls are given as the source filed them. No cut-off for these calls is given here.

T1 sequence (P29274 whole entry): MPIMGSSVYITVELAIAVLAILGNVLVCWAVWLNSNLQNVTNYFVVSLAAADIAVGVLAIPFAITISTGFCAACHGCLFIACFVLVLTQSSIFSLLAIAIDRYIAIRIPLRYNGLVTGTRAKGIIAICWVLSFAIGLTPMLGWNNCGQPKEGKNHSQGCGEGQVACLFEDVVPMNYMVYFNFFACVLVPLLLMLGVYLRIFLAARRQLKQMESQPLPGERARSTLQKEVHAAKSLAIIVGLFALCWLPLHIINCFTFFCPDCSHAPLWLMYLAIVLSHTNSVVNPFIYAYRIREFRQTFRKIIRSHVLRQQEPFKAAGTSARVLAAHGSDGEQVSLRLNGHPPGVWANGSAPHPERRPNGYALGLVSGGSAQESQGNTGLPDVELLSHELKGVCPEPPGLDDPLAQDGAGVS

Consider `CCNC(=O)[C@H]1O[C@@H](n2cnc3c(N4[C@@H]5CCC[C@H]4C[C@H](N(C)C)C5)ncnc32)[C@H](O)[C@@H]1O`, for which the outcome (on Adenosine receptor A2a [1]; in experiment [2]; in experiment [3]) was inactive. The pKA entry (in experiment [4]; at Adenosine receptor A2a [5]; in experiment [6]) was “inactive” each time.

For orientation: IC50 means the concentration needed to halve the response being measured. One may read the EC50 as the concentration needed to bring the measured effect to its halfway point. The Emax is the greatest response seen or fitted, relative to the assay's reference. Take `CCNC(=O)[C@H]1O[C@@H](n2cnc3c(NC45CC6CC(CC(O)(C6)C4)C5)ncnc32)[C@H](O)[C@@H]1O`: the IC50 on Adenosine receptor A1 [7] was 37.2 nM; on Adenosine receptor A3, 79.4 nM. In addition, the pEC50 entry (in experiment [8]; on Adenosine receptor A2a [9]) was “inactive” throughout. Besides, the pKA in [4] came out at 3.5. For the same compound, the log(activity) in [10] amounted to 1. In addition, a half-maximal response on Adenosine receptor A1 [11] (EC50) required 100000 nM. The Activity in [12] was -32.7%. Also, the pKA result (at Adenosine receptor A2a [5]; in [6]) was “inactive” throughout. The Emax result in [13] was “inactive”.

As to `CCNC(=O)[C@H]1O[C@@H](n2cnc3c(N[C@H]4C[C@H]5CCC[C@@H](C4)N5C)ncnc32)[C@H](O)[C@@H]1O`, the outcome (at Adenosine receptor A2a [1]; in experiment [3]) was inactive. Also, the pKA result (in experiment [4]; on Adenosine receptor A2a [5]; in experiment [6]) was “inactive” each time.

As for `CCNC(=O)[C@H]1O[C@@H](n2cnc3c(NC45CC6CC(CC(C6)C4)C5)ncnc32)[C@H](O)[C@@H]1O`, the half-maximal inhibitory concentration (IC50) at Adenosine receptor A1 [7] is 2.88 nM. Also, the pIC50 result in experiment [14] is “inactive”. The pEC50 entry (in experiment [8]; on Adenosine receptor A2a [9]) was “inactive” each time. The pKA in [4] stood at 4.2. The compound also returned a log(activity) in experiment [10] of 1.2. At Adenosine receptor A1 [11], this compound gave an EC50 of 3980 nM. Besides, the result in [12] was inactive. Besides, the pKA result (at Adenosine receptor A2a [5]; in experiment [6]) was “inactive” each time. Further, in [13], the Emax result is “inactive”.

With `O[C@@H]1[C@H](O)[C@@H](CSc2ccccc2F)O[C@H]1n1cnc2c(NC34CC5CC(CC(C5)C3)C4)ncnc21`, the outcome in experiment [2] and in [3] was inactive. For the same compound, the pKA entry in experiment [4] and in experiment [6] was “inactive” each time.

Consider `OC[C@H]1O[C@@H](n2cnc3c(NC4CCCC4)nc(Cl)nc32)[C@H](O)[C@@H]1O`, for which the figures for the log(activity) (on Adenosine receptor A2a [15]; in [16]; in experiment [10]) were -0.1, 3.5 and 0.6, respectively. In addition, the Activity in experiment [12] is -46.6%. Moreover, the pKA was 4.7 at Adenosine receptor A2a [5] and 4.4 in experiment [6]. Besides, the maximum response (Emax) in [13] was found to be 30.6%.

Regarding `OC[C@H]1O[C@@H](n2cnc3c(N[C@@H]4CCC[C@H]4O)ncnc32)[C@H](O)[C@@H]1O`, the IC50 at Adenosine receptor A1 [7] was 4.37 nM; at Adenosine receptor A3, 27.5 nM. The pEC50 result (in experiment [8]; on Adenosine receptor A2a [9]) was “inactive” throughout. Further, the pKA in experiment [4] is 5.5. For the same compound, the log(activity) in experiment [10] turned out to be 0.7. The compound also showed an EC50 on Adenosine receptor A1 [11] of 631 nM. In experiment [12], the Activity was -35.1%. The pKA result (at Adenosine receptor A2a [5]; in experiment [6]) was “inactive” in each case. Besides, the Emax result in experiment [13] was “inactive”.

`OC[C@H]1O[C@@H](n2cnc3c(N[C@@H]4CCC[C@H]4OCc4ccccc4)ncnc32)[C@H](O)[C@@H]1O` came in with a pKA in [4] of 4.9. In addition, the outcome in experiment [12] was inactive. In addition, the pKA result (at Adenosine receptor A2a [5]; in [6]) was “inactive” each time. Moreover, the Emax entry in experiment [13] is “inactive”.

`CCNC(=O)[C@H]1O[C@@H](n2cnc3c(N)ncnc32)[C@H](O)[C@@H]1O`: the figures for the pKA in experiment [4] and in experiment [6] were 4.4 and 4.2, respectively. Besides, in experiment [12], the Activity was -44.1%.

As to `CCNC(=O)[C@H]1O[C@@H](n2cnc3c(N4[C@@H]5CCC[C@H]4C[C@H](N)C5)ncnc32)[C@H](O)[C@@H]1O`, the result (on Adenosine receptor A2a [1]; in experiment [2]; in experiment [3]) was inactive. In addition, the pKA result (in experiment [4]; at Adenosine receptor A2a [5]; in experiment [6]) was “inactive” throughout.

In the case of `CN1[C@@H]2CCC[C@H]1C[C@@H](Nc1ncnc3c1ncn3[C@@H]1O[C@H](CO)[C@@H](O)[C@H]1O)C2`, the result (on Adenosine receptor A2a [1]; in experiment [3]) was inactive. For the same compound, the pKA entry (in experiment [4]; at Adenosine receptor A2a [5]; in experiment [6]) was “inactive” in each case.

As for `CCNC(=O)[C@H]1O[C@@H](n2cnc3c(N)nc(NCCc4ccc(CCC(=O)O)cc4)nc32)[C@H](O)[C@@H]1O`, the results for the pKA in [4] and in experiment [6] were 2.1 and 3.4, respectively. The same compound returned an Emax in [13] of 59.1%.

Consider `CN1[C@@H]2CCC[C@H]1C[C@@H](Nc1ncnc3c1ncn3[C@@H]1O[C@H](CSc3ccccc3F)[C@@H](O)[C@H]1O)C2`, for which the result (at Adenosine receptor A2a [1]; in [2]; in [3]) was inactive. Further, the pKA result (in experiment [4]; on Adenosine receptor A2a [5]; in experiment [6]) was “inactive” in each case.

Take `Nc1ncnc2c1ncn2[C@@H]1O[C@H](CO)[C@@H](O)[C@H]1O`: the Emax in experiment [13] is 70.4%. Moreover, the pKA in experiment [6] worked out at 3.8.
